Bioassay records deposited in PubChem BioAssay by Broad Institute.
Sampled rows, rich in hits. Any-hit rate of the full collection: about 5.9%.
T cruzi growth-1 = T. cruzi intracellular proliferation inhibitors, primary screen, cell-based, beta-gal Tulahuen parasites, NIH3T3 host, luminescence; inhibition, % at 8.34 µM; T. cruzi beta-gal in NIH3T3, GalScreen luminescence, 90 h; 77,000 tested, 5.9% active;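 active = mean inhibition above about 93%, with at least 55% of replicates each passing it, limit read from the data, passing the limit was not always enough; inconclusive = only one of those two conditions holds; inactive = neither condition holds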
IDH1 mut inh = inhibitors of IDH1 R132H reductase, primary screen, biochemical, plate reader, single point; 70,000 tested, 0.18% active; inhibition, % at 10 µM; diaphorase/resazurin fluorescence, 60 min; in the data active = inhibition above about 34%; inconclusive = no clear call, values can overlap the other calls; inactive = below about 11%;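 also: 0% = DMSO and 100% = no enzyme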
Target sequence (O75874 whole entry R132H): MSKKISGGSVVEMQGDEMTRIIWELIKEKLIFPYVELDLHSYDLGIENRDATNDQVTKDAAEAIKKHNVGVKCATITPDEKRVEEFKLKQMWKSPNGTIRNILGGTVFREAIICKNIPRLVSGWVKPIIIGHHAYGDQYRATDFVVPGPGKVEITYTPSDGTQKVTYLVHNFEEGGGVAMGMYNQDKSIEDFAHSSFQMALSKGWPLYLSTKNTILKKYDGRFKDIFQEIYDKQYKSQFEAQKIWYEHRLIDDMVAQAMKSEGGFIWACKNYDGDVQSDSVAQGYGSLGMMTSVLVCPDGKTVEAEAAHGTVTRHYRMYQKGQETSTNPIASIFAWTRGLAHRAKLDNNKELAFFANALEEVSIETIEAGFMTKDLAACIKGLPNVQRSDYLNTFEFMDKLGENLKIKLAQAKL
GASC1 inh = inhibitors of GASC-1 (KDM4C) histone demethylase, primary screen, biochemical, single concentration HTS | Lysine-specific demethylase 4C (Homo sapiens), Q9H3R0 | GST-KDM4C 2-372, H3K9me3 peptide, LANCE TR-FRET | inhibition, % at 12.5 µM | 96,000 tested, 0.15% active;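 active = mean replicate inhibition above about 25%, with at least 55% of replicates also reaching it, limit read from the data, passing the limit was not always enough; inconclusive = only one of those two conditions met; inactive = neither condition met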
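System – N-terminal GST-fused human GASC-1 (KDM4C) fragment, residues 2-372 · Input – enzyme final amount 10 nM · Technique – LANCE TR-FRET, Eu antibody, ULight-streptavidin, EDTA, ex 340 nm, em 618/671 nm · Medium – HEPES buffer, pH 7.5, plus ascorbate · Incubation – enzyme reaction 30 min, then detection 60 min, both room temperature · Reagent – H3K9me3 peptide with Fe(II)/2OG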
Pf Dd2 inh = P. falciparum Dd2 growth inhibitors, primary screen, SYBR Green fluorescence, single dose replicates; 72 h; stronger effect = lower value; activity change, % at 10 µM; 94,000 tested, 2.3% active; in the data active = activity change below about -80%; inconclusive = no clear call, values can overlap the other calls
T cruzi growth-2 = T. cruzi intracellular proliferation inhibitors, confirmation, cell-based, NIH3T3 host, beta-gal parasite, luminescence, cherry-pick; shares compounds with T cruzi growth-1; T. cruzi beta-gal in NIH3T3, GalScreen luminescence, 90 h; inhibition, % at 8.35 µM; 5,600 tested, 72% active; AID 651739, 2012;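 active = mean replicate inhibition above about 95% and at least 55% of replicates individually reaching it, limit read from the data; inconclusive = only one of the two criteria is met; inactive = neither criterion is met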
T cruzi growth-3 = inhibitors of intracellular T. cruzi replication, confirmation, NIH3T3 host cells, beta-gal parasites, cherry-pick, set 2. shares compounds with T cruzi growth-1. T. cruzi beta-gal in NIH3T3, GalScreen luminescence, 90 h. inhibition, % at 2.09 µM. 5,600 tested, 21% active;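 active = mean inhibition above about 95%, with at least 55% of replicates also reaching it, limit read from the data; inconclusive = meets just one of the two conditions; inactive = meets neither condition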;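 also: plate controls were neutral control median for no effect and positive control median for full effect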
3T3 cytotox = cytotoxicity in mouse NIH/3T3 fibroblasts, confirmation, cytotoxicity control for T. cruzi proliferation inhibitor project, cell-based, cherry-pick, single point; shares compounds with T cruzi growth-1; cytotoxicity (signal decrease), % at 8.35 µM; 5,600 tested, 14% active; NIH/3T3 viability, CellTiter-Glo ATP luminescence, 90 h;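 active = mean signal decrease across replicates above about 35% based on untreated-well scatter, with enough replicates individually passing, limit read from the data; inconclusive = no rule stated though some were filed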;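 also: 0% = median of neutral control wells and 100% = median of positive control wells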
3T3 cytotox 2 = NIH/3T3 fibroblast cytotoxicity, confirmation, cytotoxicity control, cell-based, cherry-pick, single point, set 2; shares compounds with T cruzi growth-1; NIH/3T3 viability, CellTiter-Glo ATP luminescence, 90 h; inhibition, % at 24.9 µM; 5,600 tested, 56% active; AID 651744, 2012;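 active = mean loss of cell viability signal at or above a set limit, and enough replicates individually reaching it; inconclusive = meets only the mean limit or only the replicate share; inactive = meets neither condition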;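 also: 0% = median of neutral control wells and 100% = median of positive control wells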
Active calls of the source: *; ? = inconclusive; . = no result shown.

SMILES | T cruzi growth-1 | IDH1 mut inh | GASC1 inh | Pf Dd2 inh | T cruzi growth-2 | T cruzi growth-3 | 3T3 cytotox | 3T3 cytotox 2
C[C@@H]1CN([C@H](C)CO)S(=O)(=O)c2ccc(/C=C/c3ccccc3)cc2O[C@@H]1CN(C)Cc1cccnc1 | 128* | 0 | -2 | -33 | 91 | 91 | 83* | 96*
C[C@H]1CN([C@@H](C)CO)C(=O)c2cccc(NC(=O)c3ccncc3)c2O[C@H]1CN(C)Cc1ccc2c(c1)OCO2 | 97* | 0 | 1 | -2 | 108* | 86 | 3 | ?
C[C@H]1CN([C@@H](C)CO)C(=O)Cc2cc(NC(=O)C3CC3)ccc2O[C@@H]1CN(C)Cc1ccc(-c2ccccc2)cc1 | 92 | 3 | 0 | -20 | . | . | . | .
COC(=O)c1ccc(C)c(NC(=O)CN(c2ccc(Cl)c(Cl)c2)S(C)(=O)=O)c1 | . | 0 | . | . | . | . | . | .
O=C(CSc1nnc(-c2ccc(Cl)cc2)n1-c1ccc(F)cc1)Nc1ccccc1Cl | . | 0 | . | . | . | . | . | .
C/C=C/c1ccc([C@H]2[C@@H](CO)N3CCCCN(S(=O)(=O)c4ccc(OC)cc4)C[C@@H]23)cc1 | 95* | . | 0 | -15 | 111* | 69 | 0 | 55*
C[C@@H]1CN([C@H](C)CO)S(=O)(=O)c2ccc(C#CC3CC3)cc2O[C@H]1CN(C)C(=O)Cc1ccncc1 | 79 | 7 | 1 | -64 | . | . | . | .
O=C(c1ccncc1)N1CCCCN2[C@@H](CO)[C@H](c3ccc(C#Cc4ccccn4)cc3)[C@@H]2C1 | 105* | . | 1 | -4 | ? | 15 | 2 | 3
Cc1ccccc1S(=O)(=O)N(C)C[C@H]1OCc2ccccc2-c2c(n(C)c3ccccc23)C(=O)N([C@@H](C)CO)C[C@@H]1C | ? | . | -5 | -85* | 101* | 84 | 10 | ?
C[C@@H]1CN([C@@H](C)CO)C(=O)Cc2cc(NS(=O)(=O)c3ccccc3)ccc2O[C@H]1CN(C)Cc1ccc(C(=O)Nc2ccccc2N)cc1 | 12 | 0 | 0 | -72 | . | . | . | .
CCCCN(CCCC)c1ccc(/C=N/NC(=O)CCCCCCC(=O)OC)cc1 | . | 0 | . | . | . | . | . | .
CCC(=O)N1CC[C@H]2[C@H](CO)Nc3ccc(-c4ccccc4)cc3[C@H]21 | 33 | . | -2 | 4 | . | . | . | .
O=S(=O)(c1ccccc1F)N1CC[C@@H]2[C@H](CO)Nc3ccc(-c4ccc(F)cc4)cc3[C@@H]21 | ? | . | -1 | -12 | 90 | 84 | 12 | 105*
CN(Cc1nc(-c2cccc([N+](=O)[O-])c2)no1)S(=O)(=O)c1ccccc1 | . | 0 | . | . | . | . | . | .
CCc1csc(N2[C@H](CO)[C@H](c3ccc(-c4ccc(F)cc4)cc3)[C@@H]2C#N)n1 | 98* | . | -4 | -2 | 108* | 43 | 21 | 91*
COc1ccc(NC(=O)c2c(-c3ccccc3)csc2NC(=O)CN2CCOCC2)cc1 | . | 0 | . | . | . | . | . | .
C[C@@H]1CCCCO[C@H](CN(C)C(=O)Nc2ccc(C(F)(F)F)cc2)[C@@H](C)CN([C@@H](C)CO)C(=O)c2cc(NC(=O)Cc3ccccc3)ccc2O1 | ? | 2 | -1 | -89* | 101* | 114* | 2 | ?
C[C@@H]1CN([C@@H](C)CO)C(=O)c2cc(NC(=O)Nc3ccc(C(F)(F)F)cc3)ccc2O[C@H]1CN(C)Cc1ccc(-c2ccccc2)cc1 | 104* | 0 | 1 | -42 | 102* | 80 | 10 | 105*
Cc1ccc2nc(-c3ccc(NC(=O)C(C)Oc4ccc5c(C)cc(=O)oc5c4)cc3)sc2c1 (stereo not given) | . | 0 | . | . | . | . | . | .
COC(=O)c1ccccc1NC(=O)c1ccc(NC(=O)C(C)Oc2ccc(Cl)cc2C)cc1 (stereo not given) | . | 0 | . | . | . | . | . | .
O=S(=O)(Cc1ccccc1)N1CCCCN2[C@H](C1)[C@H](c1ccc(-c3ccccc3)cc1)[C@@H]2CO | 118* | . | -1 | -43 | 105* | 62 | 28 | 104*
CCC(Oc1cccc(NC(=O)c2cccc(OC)c2)c1)C(=O)c1ccccc1 (stereo not given) | . | 1 | . | . | . | . | . | .
COc1ccc(-c2oc(NC(=O)Cc3ccc(OC)c(OC)c3)c(C#N)c2-c2ccc(OC)cc2)cc1 | . | 0 | . | . | . | . | . | .
COc1cc(/C=C/c2cc(O)cc(O)c2)ccc1O[C@@H]1O[C@H](CO)[C@@H](O)[C@H](O)[C@H]1O | . | 0 | . | . | . | . | . | .
CCCNC(=O)N1[C@H](CO)[C@@H](c2ccccc2)[C@@H]1CNC(=O)c1cccc(F)c1 | -4 | . | -3 | -3 | . | . | . | .
SMILES | T cruzi growth-1 | IDH1 mut inh | GASC1 inh | Pf Dd2 inh | T cruzi growth-2 | T cruzi growth-3 | 3T3 cytotox | 3T3 cytotox 2
O=C(NC[C@H]1N[C@@H](CO)[C@H]1c1ccc(-c2ccccc2)cc1)c1ccccc1F | 76 | . | -3 | -32 | . | . | . | .
COc1cccc(-c2ccc3c(c2)[C@@H]2[C@@H](CCN2C(=O)C2CCC2)[C@H](CO)N3)c1 | -6 | . | 4 | -32 | . | . | . | .
OC[C@@H]1[C@@H](c2ccc(-c3ccccc3F)cc2)[C@@H]2CN(Cc3cccnc3)CCCCN12 | 85 | . | 5 | -13 | . | . | . | .
COc1ccc(NC(=O)Nc2ccc3c(c2)C(=O)N([C@H](C)CO)C[C@@H](C)[C@@H](CN(C)S(=O)(=O)c2ccc(C)cc2)OCCCC[C@H](C)O3)cc1 | -80 | . | 1 | -75 | . | . | . | .
C[C@@H]1CN([C@@H](C)CO)S(=O)(=O)c2ccc(C3=CCCC3)cc2O[C@H]1CN(C)C(=O)C1CCCCC1 | ? | . | -1 | -22 | 91 | 60 | 26 | 41*
CCC(=O)N1CCCCN2[C@H](C1)[C@H](c1ccc(/C=C/c3ccccc3)cc1)[C@@H]2CO | 105* | . | -2 | -3 | 78 | 14 | 25 | 103*
C[C@@H]1CN([C@@H](C)CO)C(=O)c2cc(C#Cc3ccccn3)cnc2O[C@H]1CN(C)Cc1cncnc1 | 105* | -8 | 3 | 22 | 102* | 35 | -13 | 18
CC(C)CC#Cc1ccc2c(c1)O[C@@H](CN(C)S(=O)(=O)c1ccc(F)cc1)[C@@H](C)CN([C@@H](C)CO)S2(=O)=O | . | 0 | 1 | -53 | . | . | . | .
